# Measurements collected from several papers.
# Lines come from different studies, so protocols differ.
# PTPN12: Tyrosine-protein phosphatase non-receptor type 12 (PTPN12, Homo sapiens, UniProt Q05209)
# TPR: Trypanothione reductase (TPR, Trypanosoma cruzi, UniProt P28593)
# SLC6A2: Sodium-dependent noradrenaline transporter (SLC6A2, Homo sapiens, UniProt P23975)
# Aldo-keto reductase family 1 member A1: Aldo-keto reductase family 1 member A1 (Rattus norvegicus, UniProt P51635)
# NPSR1: Neuropeptide S receptor (NPSR1, Homo sapiens, UniProt Q6W5P4)
# GRM3: Metabotropic glutamate receptor 3 (GRM3, Homo sapiens, UniProt Q14832)
Structure (SMILES),target,test,setting,IC50 [µM]
CCN(CC)CCOc1ccc2c(c1)C(=O)c1cc(OCCN(CC)CC)ccc1-2,"Cholinesterase (BCHE, Homo sapiens, UniProt P06276)","enzyme activity, inhibitor",,> 50
O=C1c2ccccc2C(=O)c2c(O)c(O)cc(O)c21,PTPN12,"enzyme activity, inhibitor, fluorescence",,7
CCN(CC)CCn1c(=N)n(CC(=O)c2ccc(C)cc2)c2ccccc21,TPR,"enzyme activity, inhibitor",,≤ 10
Clc1ccc2c(c1)N(CCCN1CCN(CCCc3ccccc3)CC1)c1ccccc1S2,TPR,"enzyme activity, inhibitor, absorbance",,0.75
Clc1ccc(C(c2ccccc2)c2nnnn2CCCCN2CCN(CC=Cc3ccccc3)CC2)cc1 (stereo not drawn),SLC6A2,"transporter uptake, inhibitor",,0.985
COc1ccc2nc(/N=C3/NC(=O)C(=Cc4ccc(O)c(OC)c4)S3)sc2c1,Aldo-keto reductase family 1 member A1,"enzyme activity, inhibitor, absorbance",pH 7.2,0.61
CO/N=C(\C(=O)N[C@@H]1C(=O)N2C(C(=O)O)=C(COC(C)=O)CS[C@H]12)c1csc(N)n1,PTPN12,"enzyme activity, inhibitor, fluorescence",,70
Nc1c(Cl)cccc1C(=O)Nc1ccccc1C(=O)O,"srtA (Staphylococcus aureus, UniProt Q2FV99)","enzyme activity, inhibitor",,59.7
O=C(O)C1=CC(=C(c2ccc(O)c(C(=O)O)c2)c2ccc(O)c(C(=O)O)c2)C=CC1=O,TPR,"enzyme activity, inhibitor, absorbance",,0.176
N=c1c2c(ncn1-c1ccccc1)Oc1ccc3ccccc3c1C2c1ccc2c(c1)OCCO2 (stereo not drawn),NPSR1,"cAMP, antagonist, TR-FRET",,3.07
O=C(Nc1ccn(Cc2ccc(O)cc2C(F)(F)F)n1)c1c(F)cccc1F,"Short transient receptor potential channel 3 (TRPC3, Homo sapiens, UniProt Q13507)","ion current, inhibitor",,> 10
COc1ccc(-c2cc(C(N)=O)ncc2OCc2ccc(OC)nc2)c(F)c1,GRM3,"ion flux, antagonist",,> 10
Cc1cnc(-c2ccc(-c3ccc(NC(=O)Nc4c(F)cc(F)cc4F)cc3F)c3c2C(=O)NC3)[nH]1,"Tyrosine-protein kinase Fgr (FGR, Homo sapiens, UniProt P09769)","enzyme activity, inhibitor",,0.01
COc1cccc(C2c3c(ncn(-c4ccc(C#N)cc4)c3=N)Oc3ccc4ccccc4c32)c1 (stereo not drawn),NPSR1,"cAMP, antagonist, TR-FRET",,5.52
N=c1n(CCN2CCCCC2)c2ccccc2n1CC(O)c1ccc(Cl)c(Cl)c1 (stereo not drawn),TPR,"enzyme activity, inhibitor",,≤ 10
COc1ccc(-c2cc(C(N)=O)ncc2OCc2ccc(F)nc2)c(F)c1,GRM3,"ion flux, antagonist",,> 10
c1ccc(CCCN2CCNCC2)cc1,TPR,"enzyme activity, inhibitor, absorbance",,34.5
c1ccc(CCC2CCN(CCCCn3nnnc3C(c3ccccc3)c3ccccc3)CC2)cc1,SLC6A2,"transporter uptake, inhibitor",,0.274
CCN(CC)C(=S)SSC(=S)N(CC)CC,PTPN12,"enzyme activity, inhibitor, fluorescence",,> 500
Cn1ccc(COc2cnc(C(N)=O)cc2-c2ccc(F)cc2)n1,GRM3,"ion flux, antagonist",,> 10
COc1cccc(C2c3c(ncn(-c4ccc(NC(C)=O)cc4)c3=N)Oc3ccc4ccccc4c32)c1 (stereo not drawn),NPSR1,"cAMP, antagonist, TR-FRET",,19.4
CN1CCN(c2ccc(Nc3ncc4cc(C#N)c(=O)n(C5CCCC5)c4n3)cc2)CC1,"Fibroblast growth factor receptor 4 (FGFR4, Homo sapiens, UniProt P22455)","enzyme activity, inhibitor",,1.53
COc1cccc(C2c3c(ncn(-c4ccccn4)c3=N)Oc3ccc4ccccc4c32)c1 (stereo not drawn),NPSR1,"calcium signal, antagonist",,5.51
Nc1nccc2cc(CNC(=O)c3cnn(Cc4ccc(Cn5ccccc5=O)cc4)c3)ccc12,"Plasma kallikrein (KLKB1, Homo sapiens, UniProt P03952)","enzyme activity, inhibitor",with preincubation,0.00059
COc1ccc(-c2cc(C(N)=O)ncc2OCc2ccncc2)c(F)c1,GRM3,"ion flux, antagonist",,> 10
O=C1c2ccccc2-c2cccc3cccc1c23,PTPN12,"enzyme activity, inhibitor, fluorescence",,> 150
c1ccc(CCC2CCN(CCCn3nnnc3C(c3ccccc3)c3ccccc3)CC2)cc1,SLC6A2,"transporter uptake, inhibitor",,0.41
O=C(O)c1cc(O)c2c(c1)[C@H]([C@H]1c3cc(C(=O)O)cc(O)c3C(=O)c3c(O[C@@H]4O[C@H](CO)[C@@H](O)[C@H](O)[C@H]4O)cccc31)c1cccc(O[C@@H]3O[C@H](CO)[C@@H](O)[C@H](O)[C@H]3O)c1C2=O,PTPN12,"enzyme activity, inhibitor",,0.2
COc1ccc(-n2cnc3c(c2=N)C(c2cccc(OC)c2)c2c(ccc4ccccc24)O3)cc1 (stereo not drawn),NPSR1,"calcium signal, antagonist",,4.38
CCN(CC)CCn1c(=N)n(CC(O)c2ccc(Cl)c(Cl)c2)c2ccccc21 (stereo not drawn),TPR,"enzyme activity, inhibitor",,≤ 10
COc1ccc2nc(/N=C3/NC(=O)C(=Cc4cc(I)c(O)c(OC)c4)S3)sc2c1,Aldo-keto reductase family 1 member A1,"enzyme activity, inhibitor, absorbance",pH 7.2,> 50
OC(c1ccccc1)c1ccccc1,TPR,"enzyme activity, inhibitor, absorbance",,> 100
CC(C)Cc1sc(N)nc1-c1ccc(P(=O)(O)O)o1,"Fructose-1,6-bisphosphatase 1 (Mus musculus, UniProt Q9QXD6)","enzyme activity, inhibitor",,0.3
N=c1c2c(ncn1Cc1ccccc1)Oc1ccc3ccccc3c1C2c1ccccc1 (stereo not drawn),NPSR1,"cAMP, antagonist, TR-FRET",,3.07
OC[C@@H]1[C@@H](O)[C@H](O)[C@@H](O)[C@@H]2O[C@H]12,"bglA (Thermotoga maritima, UniProt Q08638)","enzyme activity, inhibitor","pH 6.8, with preincubation",0.37
COc1cccc(C2c3c(ncn(-c4ccc(Br)cc4)c3=N)Oc3ccc4ccccc4c32)c1 (stereo not drawn),NPSR1,"cAMP, antagonist, TR-FRET",,15.4
CSc1ccc(/C=C2/C(C)=C(CC(=O)O)c3cc(F)ccc32)cc1,"Dual specificity calcium/calmodulin-dependent 3',5'-cyclic nucleotide phosphodiesterase 1B (Homo sapiens, UniProt Q01064)","enzyme activity, inhibitor",,> 100
Fc1ccc(C(c2ccc(F)cc2)c2nnnn2CCCCN2CCN(Cc3ccccc3)CC2)cc1,SLC6A2,"transporter uptake, inhibitor",,0.16
COc1cccc(C2c3c(ncn(-c4cccc(Cl)c4)c3=N)Oc3ccc4ccccc4c32)c1 (stereo not drawn),NPSR1,"cAMP, antagonist, TR-FRET",,15.4
